According to ChEMBL document CHEMBL1240337, “Identification of proteases that regulate erythrocyte rupture by the malaria parasite Plasmodium falciparum” (Nat Chem Biol, 2008):
Blank lines part the entries; values can stand above or below the molecule they belong to. Active and inactive are the calls of the source. The calls are words filed in the database; no cut-off is given here.

Key:
[1] = biological target: T1, Protease, putative (Plasmodium falciparum 3D7) (UniProt Q8I1Y2); assay: Inhibition of Plasmodium falciparum 3D7 PFD0230c-mediated rupture of infected human red blood cells at 10 uM after 24 hrs by giemsa staining
T1 sequence (whole entry): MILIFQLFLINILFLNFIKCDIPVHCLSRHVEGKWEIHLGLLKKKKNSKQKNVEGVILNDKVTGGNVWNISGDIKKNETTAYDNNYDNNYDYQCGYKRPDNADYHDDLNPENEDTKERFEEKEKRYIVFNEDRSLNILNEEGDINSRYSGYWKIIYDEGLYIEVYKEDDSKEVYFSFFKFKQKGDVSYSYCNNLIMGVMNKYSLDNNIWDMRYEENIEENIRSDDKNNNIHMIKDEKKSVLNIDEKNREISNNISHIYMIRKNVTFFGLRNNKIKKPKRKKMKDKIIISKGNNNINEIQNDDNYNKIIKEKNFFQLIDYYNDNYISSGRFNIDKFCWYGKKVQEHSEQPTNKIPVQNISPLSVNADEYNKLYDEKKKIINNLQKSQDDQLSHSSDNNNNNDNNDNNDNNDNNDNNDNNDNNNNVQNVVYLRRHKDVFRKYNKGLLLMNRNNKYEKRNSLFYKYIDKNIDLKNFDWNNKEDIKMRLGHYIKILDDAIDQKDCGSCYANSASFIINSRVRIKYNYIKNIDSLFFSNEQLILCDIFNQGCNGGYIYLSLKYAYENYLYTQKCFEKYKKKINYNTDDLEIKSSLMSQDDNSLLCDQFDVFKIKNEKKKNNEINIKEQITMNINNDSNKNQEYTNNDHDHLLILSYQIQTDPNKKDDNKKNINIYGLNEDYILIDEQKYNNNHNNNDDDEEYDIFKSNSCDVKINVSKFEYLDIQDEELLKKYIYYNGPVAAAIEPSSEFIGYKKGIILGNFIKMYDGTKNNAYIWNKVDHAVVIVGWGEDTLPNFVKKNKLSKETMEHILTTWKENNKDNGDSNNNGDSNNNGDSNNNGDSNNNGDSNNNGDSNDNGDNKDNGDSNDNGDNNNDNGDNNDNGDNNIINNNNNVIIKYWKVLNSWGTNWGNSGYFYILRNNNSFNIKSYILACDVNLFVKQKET
Outline: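 Giemsa-stained thin blood films were read from schizonts exposed at 36 h post invasion to 10 µM inhibitor, to assess rupture and morphology.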

Plasmodium falciparum [2] = assay: Antiplasmodial activity against Plasmodium falciparum schizont infected in human erythrocytes assessed as effect on parasite ring-to-schizont morphology at 1 to 100 uM after 24 by propidium iodide staining-based FACS analysis; format: functional, organism-based
[3] = Cytotoxicity against african green monkey BSC1 cells after 24 hrs by celltiter glo assay; format: cell-based; details: chlorocebus aethiops, bsc-1, 24 h
Outline: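 BSC-1 African green monkey kidney epithelial cells exposed to compounds; viability read by CellTiter-Glo luminescence.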

Plasmodium falciparum [4] = assay: Inhibition of Plasmodium falciparum SUB1-mediated SERA5 processing at 1 1 to 100 uM after 6 to 8 hrs by SDS-PAGE
Outline: (§1)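 Percoll-enriched schizonts (36–40 h post invasion) treated with inhibitor for 6–8 h in serum-free RPMI. Medium run on 8% SDS-PAGE; schizont pellet solubilized in SDS loading buffer. SERA5 detected by western blot with a monoclonal recognizing the P50 product; PfSUB1 detected with antisera.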

Plasmodium falciparum [5] = assay: Antiplasmodial activity against Plasmodium falciparum schizont infected in human erythrocytes assessed as effect on schizont morphology at 1 to 100 uM after 24 by propidium iodide staining-based FACS analysis; format: functional, organism-based
Plasmodium falciparum [6] = assay: Antiplasmodial activity against Plasmodium falciparum schizont infected in human erythrocytes assessed as inhibition of ring-stage parasite growth at 1 to 100 uM after 24 by propidium iodide staining-based FACS analysis; format: functional, organism-based
[7] = biological target: T1, Protease, putative (Plasmodium falciparum 3D7); assay: Inhibition of Plasmodium falciparum 3D7 PFD0230c-mediated SERA5 processing at 1 1 to 100 uM after 6 to 8 hrs by SDS-PAGE; outline: as §1
Plasmodium falciparum [8] = assay: Antiplasmodial activity against Plasmodium falciparum schizont infected in human erythrocytes assessed as blockade of parasite-mediated rupture of erythrocytes after 24 by propidium iodide staining-based FACS analysis; format: functional, organism-based
Outline: (§2)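 Synchronous early schizonts (~36 h post invasion) exposed to inhibitor for 24 h at 37 °C. Cells fixed in 0.05% glutaraldehyde/PBS overnight at 4 °C, permeabilized with 0.25% Triton X-100 and stained with propidium iodide. Flow cytometry gated ring and schizont populations as fractions of total parasitemia, normalized to averaged DMSO wells. Triplicate runs.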

[9] = Inhibition of Plasmodium falciparum SUB1 by fluorescence spectrophotometry
Outline: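 Recombinant PfSUB1 cleavage of the fluorogenic peptide substrate pepF1-6R measured over a range of inhibitor concentrations. IC50 taken from the curve fit.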

[10] = biological target: T1, Protease, putative (Plasmodium falciparum 3D7); assay: Inhibition of Plasmodium falciparum 3D7 PFD0230c-mediated rupture of infected human red blood cells after 24 hrs by propidium iodide staining-based FACS analysis; outline: as §2
[11] = biological target: T1, Protease, putative (Plasmodium falciparum 3D7); assay: Inhibition of Plasmodium falciparum 3D7 PFD0230c by fluorescence spectrophotometry
Plasmodium falciparum [12] = assay: Displacement of JCP104 from Plasmodium falciparum SUB1 at 50 uM by SDS-PAGE
Plasmodium falciparum [13] = assay: Inhibition of Plasmodium falciparum SUB1-mediated rupture of infected human red blood cells at 50 uM after 24 hrs by propidium iodide staining-based FACS analysis
Outline: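 Early schizonts (~36 h post invasion) given 50 µM compound (final) for 24 h at 37 °C, then glutaraldehyde-fixed, Triton-permeabilized and propidium iodide stained. Flow cytometric schizont fraction normalized to DMSO controls.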

[14] = biological target: T1, Protease, putative (Plasmodium falciparum 3D7); assay: Inhibition of Plasmodium falciparum 3D7 PFD0230c-mediated rupture of infected human red blood cells at 1 to 100 uM after 24 hrs by propidium iodide staining-based FACS analysis
Outline: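 Schizonts at 36 h post invasion treated in triplicate with 1–100 µM inhibitor for 24 h, then propidium iodide stained and analyzed by flow cytometry. Schizont accumulation is expressed as fold increase over the DMSO control.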

[15] = biological target: T2, Probable cathepsin C (Plasmodium falciparum 3D7) (UniProt Q8IIJ9); assay: Inhibition of Plasmodium falciparum 3D7 cathepsin C by fluorescence spectrophotometry
T2 sequence (whole entry): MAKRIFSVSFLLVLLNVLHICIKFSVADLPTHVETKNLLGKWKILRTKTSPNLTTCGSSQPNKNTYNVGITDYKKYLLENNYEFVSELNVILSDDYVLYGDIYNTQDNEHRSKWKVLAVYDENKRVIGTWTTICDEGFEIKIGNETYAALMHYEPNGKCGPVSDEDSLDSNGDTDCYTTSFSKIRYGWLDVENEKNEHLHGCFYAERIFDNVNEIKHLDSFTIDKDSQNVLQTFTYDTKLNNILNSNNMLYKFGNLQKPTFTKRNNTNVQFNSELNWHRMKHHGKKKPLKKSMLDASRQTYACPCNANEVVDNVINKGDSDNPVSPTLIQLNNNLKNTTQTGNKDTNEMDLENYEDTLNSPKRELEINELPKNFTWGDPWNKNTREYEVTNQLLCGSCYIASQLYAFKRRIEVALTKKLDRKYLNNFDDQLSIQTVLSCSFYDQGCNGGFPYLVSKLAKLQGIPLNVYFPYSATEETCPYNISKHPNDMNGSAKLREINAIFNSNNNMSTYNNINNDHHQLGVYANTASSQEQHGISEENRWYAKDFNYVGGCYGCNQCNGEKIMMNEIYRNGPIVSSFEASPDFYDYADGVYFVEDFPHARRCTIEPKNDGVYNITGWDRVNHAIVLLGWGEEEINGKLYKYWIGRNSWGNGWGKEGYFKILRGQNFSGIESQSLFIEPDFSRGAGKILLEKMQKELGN

Plasmodium falciparum [16] = assay: Inhibition of Plasmodium falciparum 3D7 falcipain-2 by fluorescence spectrophotometry
[17] = biological target: T3, Falcipain-3 (Plasmodium falciparum 3D7) (UniProt Q8IIL0); assay: Inhibition of Plasmodium falciparum 3D7 falcipain-3 by fluorescence spectrophotometry
T3 sequence (whole entry): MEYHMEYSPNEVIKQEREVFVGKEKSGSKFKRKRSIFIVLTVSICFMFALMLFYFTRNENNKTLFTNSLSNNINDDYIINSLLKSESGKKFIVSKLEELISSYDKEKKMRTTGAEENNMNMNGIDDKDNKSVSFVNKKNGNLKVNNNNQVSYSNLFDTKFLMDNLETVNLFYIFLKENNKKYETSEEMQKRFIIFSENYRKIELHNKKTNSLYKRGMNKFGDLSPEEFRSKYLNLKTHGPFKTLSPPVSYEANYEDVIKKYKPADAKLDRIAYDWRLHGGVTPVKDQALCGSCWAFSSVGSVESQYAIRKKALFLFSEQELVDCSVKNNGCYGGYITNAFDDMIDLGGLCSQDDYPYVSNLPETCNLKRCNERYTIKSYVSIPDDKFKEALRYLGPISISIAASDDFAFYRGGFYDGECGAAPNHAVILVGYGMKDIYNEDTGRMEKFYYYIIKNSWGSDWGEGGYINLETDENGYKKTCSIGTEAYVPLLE

[18] = biological target: T4, Cysteine proteinase falcipain-1 (Plasmodium falciparum 3D7) (UniProt Q8I6V0); assay: Inhibition of Plasmodium falciparum 3D7 falcipain-1 by fluorescence spectrophotometry
T4 sequence (whole entry): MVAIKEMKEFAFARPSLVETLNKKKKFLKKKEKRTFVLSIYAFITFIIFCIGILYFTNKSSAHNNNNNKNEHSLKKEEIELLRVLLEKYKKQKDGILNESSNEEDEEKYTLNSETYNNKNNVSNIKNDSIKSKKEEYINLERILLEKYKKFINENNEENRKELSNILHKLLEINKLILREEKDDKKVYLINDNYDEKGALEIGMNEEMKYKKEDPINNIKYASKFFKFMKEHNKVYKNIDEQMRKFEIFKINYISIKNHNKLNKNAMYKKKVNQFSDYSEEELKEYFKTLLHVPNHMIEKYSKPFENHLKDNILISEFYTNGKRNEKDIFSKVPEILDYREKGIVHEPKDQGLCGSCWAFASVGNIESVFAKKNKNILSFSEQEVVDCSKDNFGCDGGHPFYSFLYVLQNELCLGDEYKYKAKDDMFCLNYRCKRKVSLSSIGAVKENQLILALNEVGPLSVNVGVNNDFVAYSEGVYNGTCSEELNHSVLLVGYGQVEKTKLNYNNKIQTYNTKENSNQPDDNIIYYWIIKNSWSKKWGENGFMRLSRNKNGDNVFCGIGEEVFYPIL

[19] = biological target: T5, Preprocathepsin c, putative (Plasmodium falciparum 3D7) (UniProt Q8I0V1); assay: Inhibition of Plasmodium falciparum 3D7 PFL2290w by fluorescence spectrophotometry
T5 sequence (whole entry): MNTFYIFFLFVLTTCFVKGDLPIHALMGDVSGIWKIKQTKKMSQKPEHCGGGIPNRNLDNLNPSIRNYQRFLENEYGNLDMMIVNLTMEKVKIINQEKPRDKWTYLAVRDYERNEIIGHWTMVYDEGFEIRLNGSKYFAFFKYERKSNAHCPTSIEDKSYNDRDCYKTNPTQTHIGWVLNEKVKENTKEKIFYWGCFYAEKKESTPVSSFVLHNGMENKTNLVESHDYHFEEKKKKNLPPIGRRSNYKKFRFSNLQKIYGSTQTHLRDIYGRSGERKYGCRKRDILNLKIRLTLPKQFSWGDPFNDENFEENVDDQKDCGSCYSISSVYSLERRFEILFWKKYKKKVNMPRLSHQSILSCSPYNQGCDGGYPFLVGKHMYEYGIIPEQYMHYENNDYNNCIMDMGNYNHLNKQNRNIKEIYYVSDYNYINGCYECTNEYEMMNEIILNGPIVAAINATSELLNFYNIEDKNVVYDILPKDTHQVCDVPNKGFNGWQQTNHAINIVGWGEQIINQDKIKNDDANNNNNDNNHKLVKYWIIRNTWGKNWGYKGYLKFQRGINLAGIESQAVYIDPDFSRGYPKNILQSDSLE

SMILES: CCOC(=O)[C@H]1O[C@@H]1C(=O)N[C@H](C(=O)NCCc1ccc(O)cc1)[C@@H](C)CC
inhibition [1]: Active

SMILES: O=C(CCCC[C@H]1SC[C@H]2NC(=O)N[C@H]21)NCCCCCC(=O)Nc1ccc2c(Cl)c(OCCc3ccccc3)oc(=O)c2c1
Activity (Plasmodium falciparum [12]): Active
Activity (Plasmodium falciparum [13]): Active
inhibition (Plasmodium falciparum [13]): Active

SMILES: O=C(N[C@H](/C=C/S(=O)(=O)c1ccccc1)CCc1ccccc1)C1CCCN1 (stereo not given in full)
inhibition [14]: inactive
inhibition [15]: Active
inhibition (Plasmodium falciparum [16]): inactive
inhibition [17]: inactive
inhibition (Plasmodium falciparum [4]): Active
inhibition [18]: Active
inhibition [7]: Active
inhibition [1]: inactive

SMILES: O=C(CCCC[C@H]1SC[C@H]2NC(=O)N[C@H]21)Nc1ccc2c(Cl)c(OCCc3ccccc3)oc(=O)c2c1
Activity (Plasmodium falciparum [12]): Active
Activity (Plasmodium falciparum [13]): Active
inhibition (Plasmodium falciparum [13]): Active

Now from value to molecule, other results behind:

inhibition (Plasmodium falciparum [4]): Active
inhibition [7]: Active
EC50 (Plasmodium falciparum [8]): 22 µM
IC50 [9]: 18 µM
SMILES: O=C(CCCCCNC(=O)CCCC[C@H]1SC[C@H]2NC(=O)N[C@H]21)NCCCCCC(=O)Nc1ccc2c(Cl)c(OCCc3ccccc3)oc(=O)c2c1
Activity (Plasmodium falciparum [2]): inactive
Activity [3]: Non-toxic
Activity (Plasmodium falciparum [5]): inactive
inhibition (Plasmodium falciparum [6]): Active

inhibition [10]: Dose-dependent effect
inhibition (Plasmodium falciparum [4]): Active
inhibition [11]: Active
inhibition [7]: Active
inhibition [1]: Active
SMILES: N[C@@H](Cc1ccc(O)c([N+](=O)[O-])c1)C(=O)N[C@H](/C=C/S(=O)(=O)c1ccccc1)CCc1ccccc1

inhibition [15]: Active
inhibition [19]: Active
SMILES: NC(=O)[C@H](Cc1ccc(O)cc1)NC(=O)CCCCCCCCCCS(=O)(=O)/C=C/[C@H](CCc1ccccc1)NC(=O)[C@@H](N)Cc1ccc(O)c([N+](=O)[O-])c1
